According to the M2OR odorant receptor database:

biological target: T1, OR5P3 (Homo sapiens) (UniProt Q8WZ94); details: stereoisomer not certain
T1 sequence (whole entry): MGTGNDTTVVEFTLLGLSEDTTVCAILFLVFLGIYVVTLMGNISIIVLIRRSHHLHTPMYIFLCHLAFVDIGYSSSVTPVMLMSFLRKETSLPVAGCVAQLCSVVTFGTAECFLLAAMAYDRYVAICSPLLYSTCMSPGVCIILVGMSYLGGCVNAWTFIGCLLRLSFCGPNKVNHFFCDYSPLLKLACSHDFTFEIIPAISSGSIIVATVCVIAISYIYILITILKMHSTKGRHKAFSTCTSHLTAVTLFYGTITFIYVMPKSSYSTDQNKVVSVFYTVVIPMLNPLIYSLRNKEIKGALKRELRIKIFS
In short: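 Transient luciferase assays in mammalian cell lines were common, though methods varied by source. The values come from published papers and their supplementary material, with extra details from the original authors when needed. Responsive refers to a measured signal the original authors judged statistically different from baseline, and non-responsive (inactive) to the remainder.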

Odorant receptor agonist call, active:
O=c1ccc2ccccc2o1
CCCCCCCO

Odorant receptor agonist call, inactive:
CCCCCCCCS
CCCCOC=O
CCCCCCCC(C)=O
CCOC(=O)C(C)C
CC(C)=CCCC(C)=CCO
CCCCCCCCCS
CCCCCC(=O)CC
CC12CCC(CC1=O)C2(C)C (stereo not given)
CCCCC(=O)O
c1ccccc1
COc1cc(C(=O)O)ccc1O
CCCC(C)=O
CC(=O)OCc1ccccc1
O=C1Cc2ccccc2O1
CCCCCCCC(=O)[O-].[H+]
O=C1CCOc2ccccc21
CCC(=O)O
CC(=O)OCC=C(C)C
CCCCCCCCC(=O)O
CCCCCOC(=O)CCCCC
CC(=O)Oc1ccccc1
CCCC(=O)C(C)=O
CCCCCO
CCCCCCC(=O)[O-].[H+]
CCC(=O)C(=O)CC
CCCCCCCCCO
CC(C)=CCCC(C)CCO (stereo not given)
CCCCCCCCCC(=O)[O-].[H+]
